Assay results of several laboratories.
Compare with care: the assays were run in different laboratories.
IRAK4: Interleukin-1 receptor-associated kinase 4 (IRAK4, Homo sapiens, UniProt Q9NWZ3)
P2RY14: P2Y purinoceptor 14 (P2RY14, Homo sapiens, UniProt Q15391)

Compound | target | test | test system | setting | IC50 [nM]
CNC(=O)c1ccccc1Nc1nc(Nc2ccc(CO)cc2)ncc1C1CC1 | IRAK4 | enzyme activity, inhibitor, radiometric | – | – | 3
Cn1cc(C2=C(c3cn(CCCSC(=N)N)c4ccccc34)C(=O)NC2=O)c2ccccc21 | Homeodomain-interacting protein kinase 1 (HIPK1, Homo sapiens, UniProt Q86Z02) | enzyme activity, inhibitor | – | – | 2900
Cn1ccc(-c2ccc(-c3cc(C(=O)O)cc4cc(-c5ccc(C(F)(F)F)cc5)ccc34)cc2)n1 | P2RY14 | ligand displacement in cells, flow cytometry | – | – | 35.5
O=C(N[C@@H](Cc1c[nH]c2ccccc12)C(=O)O)c1ccco1 | P2RY14 | cAMP, antagonist | – | – | 23.4
CNC(=O)c1ccccc1Nc1nc(Nc2ccc(CO)nc2)ncc1Cl | IRAK4 | enzyme activity, inhibitor, radiometric | – | – | 20.8
Cc1cc2c(cc1C)N[C@H](c1ccccc1)[C@@H](O)C(=O)N2 | Tyrosine-protein kinase JAK3 (JAK3, Homo sapiens, UniProt P52333) | enzyme activity, inhibitor, ELISA | – | – | 1150
CC(C)OC(=O)[C@H](Cc1c[nH]c2ccccc12)NC(=O)c1ccc2nccnc2c1 | P2RY14 | cAMP, antagonist | – | – | 9.8
OCc1ccc(Nc2ncc(Cl)c(Nc3ccccc3-c3ncc[nH]3)n2)cc1 | IRAK4 | enzyme activity, inhibitor, radiometric | – | – | 84.9
O=C(O)c1cc(-c2ccc(-n3nncc3CCOP(=O)(O)O)cc2)c2ccc(-c3ccc(C(F)(F)F)cc3)cc2c1 | P2RY14 | ligand displacement in cells, flow cytometry | – | – | 157
CNS(=O)(=O)c1ccccc1Nc1nc(Nc2ccc(CO)nc2)ncc1Cl | IRAK4 | enzyme activity, inhibitor, radiometric | – | – | 12.6
O=C(NO)c1ccc(Cn2cnc3c(Nc4ccc(Cl)cc4)ncnc32)cc1 | Histone deacetylase 3 (HDAC3, Homo sapiens, UniProt O15379) | enzyme activity, inhibitor, fluorescence | – | – | 15.1
Nc1ncnc2c1ncn2[C@@H]1O[C@H](CSCC[C@H](N)C(=O)O)[C@@H](O)[C@H]1O | Histone-lysine N-methyltransferase, H3 lysine-36 specific (NSD1, Homo sapiens, UniProt Q96L73) | enzyme activity, inhibitor | – | – | 6260
Oc1ccccc1-c1n[nH]cc1-c1ccnc2ccccc12 | TGF-beta receptor type-1 (TGFBR1, Homo sapiens, UniProt P36897) | enzyme activity, inhibitor, radiometric | – | – | 7400
CNC(=O)c1ccccc1Nc1nc(Nc2ccc(CC(F)F)cc2)ncc1Cl | IRAK4 | enzyme activity, inhibitor, radiometric | – | – | 74.8
C=CCC1c2ccc(OC)c(OC)c2CN2CCc3cc4c(cc3C12)OCO4 (stereo not shown) | P2X purinoceptor 7 (P2RX7, Homo sapiens, UniProt Q99572) | ion current, patch clamp | – | – | 470
O=C(O)c1cc(-c2ccc(-n3ccnn3)cc2)c2ccc(-c3ccc(C(F)(F)F)cc3)cc2c1 | P2RY14 | ligand displacement in cells, flow cytometry | – | – | 24.4
O=C(COc1ccccc1)N[C@@H](Cc1c[nH]c2ccccc12)C(=O)O | P2RY14 | cAMP, antagonist | – | – | 18.9
O=C(O)c1cc(-c2ccc(-n3cc(CCO)nn3)cc2)c2ccc(-c3ccc(C(F)(F)F)cc3)cc2c1 | P2RY14 | ligand displacement in cells, flow cytometry | – | – | 153
CC(C)OC(=O)[C@H](Cc1c[nH]c2ccccc12)NC(=O)COc1ccccc1 | P2RY14 | cAMP, antagonist | – | – | 4.4
C#Cc1cnc(Nc2ccnc(CO)c2)nc1Nc1ccccc1S(C)(=O)=NC#N (stereo not shown) | IRAK4 | enzyme activity, inhibitor, radiometric | – | – | 4.47
c1c(N2CCCC2)nc(N2CCCC2)nc1N1CCNCC1 | Caspase-1 (CASP1, Homo sapiens, UniProt P29466) | enzyme activity, inhibitor | – | with preincubation | 233
CNC(=O)c1ccccc1Nc1nc(Nc2ccnc(CO)c2)ncc1Cl | IRAK4 | enzyme activity, inhibitor, radiometric | – | – | 11.5
Cc1ccc(OCC(=O)N[C@@H](Cc2c[nH]c3ccccc23)C(=O)OC(C)C)cc1 | Cytochrome P450 2D6 (CYP2D6, Homo sapiens, UniProt P10635) | enzyme activity, inhibitor | human, liver microsomes | 30 min | 27400
O=C(O)c1cc(-c2ccc(-c3c[nH]nn3)cc2)c2ccc(-c3ccc(C(F)(F)F)cc3)cc2c1 | P2RY14 | ligand displacement in cells, flow cytometry | – | – | 3.69
CS(=O)(=NC#N)c1ccccc1Nc1nc(Nc2ccnc(CO)c2)ncc1Cl (stereo not shown) | IRAK4 | enzyme activity, inhibitor, radiometric | – | – | 28.6
